Screens (PubChem)
An excerpt weighted towards active compounds, which were near 1.8% of everything screened.
DDE Tn7 FP inh = inhibitors of Tn7 peptide binding to fibrin DD(E), primary screen, biochemical, fluorescence polarization, human fibrin, Tn7 probe; FP displacement of FITC-Tn7 peptide from fibrin DD(E); 0% = median of compound wells per plate; AID 720508, 2013; inhibition, % at 8.3 µM; actives 0.13% (n = 370,000); Fibrinogen beta chain (Homo sapiens), P02675;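 active means inhibition above the mean of compounds falling within the control limits plus 3 SD of them, cut at about 14% in these data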
Target sequence (P02675 whole entry, looked up): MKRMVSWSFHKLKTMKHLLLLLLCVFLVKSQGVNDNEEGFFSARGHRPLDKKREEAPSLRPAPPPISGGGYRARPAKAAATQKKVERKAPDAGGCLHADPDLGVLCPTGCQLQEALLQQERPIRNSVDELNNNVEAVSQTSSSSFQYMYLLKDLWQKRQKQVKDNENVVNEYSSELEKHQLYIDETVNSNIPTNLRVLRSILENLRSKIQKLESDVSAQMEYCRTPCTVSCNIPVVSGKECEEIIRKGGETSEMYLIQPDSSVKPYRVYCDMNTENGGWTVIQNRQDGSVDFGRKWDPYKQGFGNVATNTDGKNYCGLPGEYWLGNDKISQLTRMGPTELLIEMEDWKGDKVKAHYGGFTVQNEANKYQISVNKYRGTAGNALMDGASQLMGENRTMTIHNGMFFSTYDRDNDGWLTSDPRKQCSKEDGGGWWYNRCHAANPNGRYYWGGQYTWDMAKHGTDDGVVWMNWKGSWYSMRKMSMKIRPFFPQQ
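System: human fibrin DD(E); quantity: Fibrin-DD(E) at 2 µM final; also added: fluorescent Tn7 probe at 0.1 µM; compound dosing: single nominal test concentration of 8.3 µM per compound; schedule: 10 min preincubation, 3 h with tracer, room temperature; detection: fluorescence polarization of the labelled Tn7 tracer; repeats: one replicate per compound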
SIAE inh = human SIAE inhibitors, primary screen, biochemical, fluorescence polarization, FP-Rh probe, 1536-well HTS. Sialate O-acetylesterase (Homo sapiens), Q9HAT2. AID 1053197, 2014. SIAE FP-Rh probe binding. inhibition, % at 9.66 µM. actives 0.69% (n = 370,000);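 active means inhibition above a cutoff: mean of compounds within the control limits plus 3 SD of those, cut at about 17% in these data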
ABHD4 inh = ABHD4 inhibitors, primary screen, biochemical, fluorescence polarization, mouse; purified mABHD4, FP-Rh probe fluorescence polarization; inhibition, % at 8.92 µM; actives 0.54% (n = 370,000); AID 720543, 2013;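 active means inhibition exceeding the mean over every tested compound plus 3 SD, cut at about 30% in these data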
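Test system: mouse ABHD4 enzyme, wild type. Reagent: FP-Rh fluorescent activity-based probe, added after compound pre-incubation. Timing: pre-incubation 45 min, probe exposure 60 min, at 25 °C. Technique: FP readout, ex 525 nm / em 598 nm. Benchmarks: high control S159A mutant with DMSO, low control median of compound wells.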
Tn6 DDE FP = inhibitors of Tn6 peptide binding to fibrin DD(E), primary screen, biochemical, fluorescence polarization, human fibrin, Tn6 probe. Fibrinogen beta chain (Homo sapiens), P02675. Fibrin DD(E) TRITC-Tn6 fluorescence polarization displacement. inhibition, % at 8.3 µM. actives 0.21% (n = 370,000). AID 720509, 2013;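 active means inhibition above a per-campaign cutoff: mean of compounds within control limits plus 3 SD, cut at about 15% in these data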
TCR CD3 inh = inhibitors of human TCR-CD3 interaction, primary screen, biochemical, fluorescence, TAMRA-labeled TCR probe | inhibition, % at 9.4 µM | AID 651800, 2012 | actives 0.37% (n = 360,000); in the data active means inhibition above about 19%;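 further: recombinant mutant TCR 2C K166C tagged with TAMRA read by polarization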
HTRA1 inhibitor = HTRA1 serine protease inhibitors, primary screen, biochemical, fluorescence polarization, HTS; AID 504803, 2011; inhibition, % at 5.96 µM; Q92743; actives 0.5% (n = 340,000); recombinant HTRA1, FP-rhodamine activity-based probe; in the data active means inhibition above about 36%
ABHD4 confirm = ABHD4 inhibitors, retest, confirmation, biochemical, fluorescence polarization, mouse | shares compounds with ABHD4 inh | purified mABHD4, FP-Rh probe fluorescence polarization | inhibition, % at 8.92 µM | actives 55% (n = 1,800) | AID 720658, 2013;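 active means mean inhibition across replicates above the hit cutoff set in the primary screen, cut at about 30% in these data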
Of the large screens only hits and unclear results are named; the others gave an inactive call (follow-up assays come after a bar, where shown); ! = a repeat was not active.

COC(=O)C1=C(O)/C(=C\c2ccc(CNS(=O)(=O)c3ccccc3)o2)N=C1C	ABHD4 inh 32 | ABHD4 confirm inactive
CC1=NN(Cc2ccccc2)C(=O)C1C(c1ccccc1)C(C#N)C#N (stereo not drawn)	ABHD4 inh 53 | ABHD4 confirm inactive
O=C(CSc1nnc(SCc2ccccc2)s1)N/N=C/c1c[nH]c2ccccc12	none
CCCCNc1c(-c2ccc(Sc3ccc(OC)cc3)cc2)nc2cc(C)ccn12	ABHD4 inh 39 | ABHD4 confirm 39
CCCCN1C[C@@H](COCc2ccccc2)Oc2cccc(F)c2S1(=O)=O	none (no result: TCR CD3 inh, HTRA1 inhibitor)
CC(=O)N1[C@H](Cc2ccccc2)C=C[C@]1(C)C(=O)NCCN1CCOCC1	none
CN(C)c1ccc(N=Nc2ccc(S(=O)(=O)O)cc2)c2ccccc12	ABHD4 inh 56 | ABHD4 confirm 60
COc1cc(N(C(C)=O)c2ccc(O)c(C(=O)O)c2)c2ncccc2c1	ABHD4 inh 31 | ABHD4 confirm 47
COc1cc(/C=C/c2ccc3cccc(O)c3n2)c(Br)cc1O	ABHD4 inh 29.8 | ABHD4 confirm 69.0
O=C(N/N=C/c1sc(N2CCOCC2)nc1-c1ccccc1)c1ccccc1O	none
COc1ccc2nc(-n3c(O)c(C4=c5ccccc5=NC4=O)[nH]c3=S)sc2c1	ABHD4 inh 51.6 | ABHD4 confirm 168.6
COC(=O)[C@]12C[C@H](CC(=O)NCC3CCCCC3)C(=O)N(Cc3ccc4c(c3)OCO4)C1=C[C@H](C(C)C)O[C@@H]2C1CC1	none (no result: TCR CD3 inh, HTRA1 inhibitor)
Cc1cccc(OCC(=O)NCc2ccccc2)c1	none
C[C@@H](NC(=O)c1ccc(C#Cc2cccc(F)c2)cn1)C(C)(C)O	none (no result: TCR CD3 inh, HTRA1 inhibitor)
Cc1ccccc1NC1=C/C(=N\S(=O)(=O)c2ccc(C(=O)O)cc2)c2ccccc2C1=O	ABHD4 inh 63.3 | ABHD4 confirm 65.3
COc1cccc2c(=O)c3c(oc12)CCCC3	none
CCCCNc1c(-c2ccc(SC3CCCCC3)cc2)nc2ccccn12	ABHD4 inh 44 | ABHD4 confirm inactive
Cc1ccc(-n2c(SC/C=C/c3ccccc3)nnc2-c2ccco2)cc1	none (no result: TCR CD3 inh, HTRA1 inhibitor)
C1=CC2c3ccccc3NC(c3ccncc3)C2C1 (stereo not drawn)	ABHD4 inh 50.1 | ABHD4 confirm 63.6
CCCN(C(=O)c1cc(-c2ccco2)nc2ccccc12)c1c(N)n(Cc2ccccc2)c(=O)[nH]c1=O	none
COc1cc(/C=C2\SC(=O)N(c3cccc(Cl)c3)C2=O)cc([N+](=O)[O-])c1O	ABHD4 inh 37.3 | ABHD4 confirm 40.9
COc1cccc(NC=C2C(=O)OC3(CCCCC3)OC2=O)c1	none
COC(=O)[C@]12C[C@H](CC(=O)NCc3ccc(OC)c(OC)c3)C(=O)N(Cc3cccc4ccccc34)C1=C[C@H](C(C)(C)C)O[C@@H]2C	none (no result: TCR CD3 inh, HTRA1 inhibitor)
COc1ccc(C(=O)Nc2ccc3c(c2)OCCO3)cc1	none
CCc1cc(C(=O)N=Nc2c(O)[nH]c3ccc([N+](=O)[O-])cc23)c2ccccc2n1	ABHD4 inh 40.4 | ABHD4 confirm 41.4
Cc1ccn2c(NCc3ccccc3)c(-c3cccc(SC4CCCCC4)c3)nc2c1	ABHD4 inh 30 | ABHD4 confirm 31!
CN(C)c1cccc(/C=C2\CC3(OC(=O)c4ccco4)CCCN2C3)c1 (stereo not drawn)	none (no result: TCR CD3 inh, HTRA1 inhibitor)
CCOC(=O)C1CCN(C2=C(NS(=O)(=O)c3ccc(Cl)cc3)C(=O)c3ccccc3C2=O)CC1	ABHD4 inh 41 | ABHD4 confirm 58
